Measurements published in ChEMBL document CHEMBL1773044, “Potent, selective, and orally bioavailable inhibitors of mammalian target of rapamycin (mTOR) kinase based on a quaternary substituted dihydrofuropyrimidine” (J Med Chem, 2011).

Legend:
MCF7 = test: Antiproliferative activity against human MCF7 cells expressing neo/Her2 after 3 days by CellTiter-Glo luminescent cell viability assay; settings: MCF7, 72 h
PC-3 = test: Antiproliferative activity against human PC3 cells after 3 days by CellTiter-Glo luminescent cell viability assay; settings: PC-3, 72 h
[1] = Volume of distribution at steady state in mouse at 1 mg/kg, iv; assay type: ADME, organism-based; set-up: dose 1 mg/kg, route intravenous; settings: in vivo, read-out: Vdss
In short: (§1)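 Mouse PK: iv dose 1 mg/kg given as a solution in 80% PEG/10% EtOH; po dose 5 mg/kg given as a suspension in MCT (0.5% methylcellulose/0.2% Tween 80).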

[2] = Half life in mouse at 1 mg/kg, iv; assay type: ADME, organism-based; set-up: dose 1 mg/kg, route intravenous; settings: in vivo; in short: as §1
Mus musculus [3] = test: (§2) AUC in mouse at 5 mg/kg, po; assay type: ADME, organism-based, Plasma; set-up: dose 5 mg/kg, route oral; settings: in vivo; in short: as §1
Mus musculus [4] = test: (§3) Oral bioavailability in mouse at 5 mg/kg; assay type: ADME, organism-based; settings: in vivo; in short: as §1
[5] = Plasma protein binding in human; assay type: ADME, cell-free; settings: read-out: PPB (converted)
[6] = Plasma protein binding in rat; assay type: ADME, cell-free; settings: read-out: PPB (converted)
[7] = Plasma protein binding in mouse; assay type: ADME, cell-free; settings: read-out: PPB (converted)
[8] = Clearance in mouse at 1 mg/kg, iv; assay type: ADME, organism-based; set-up: dose 1 mg/kg, route intravenous; settings: in vivo; in short: as §1
[9] = as §2; assay type: ADME, organism-based, Plasma; set-up: dose 5 mg/kg, route oral; settings: plasma; in short: as §1
[10] = as §3; assay type: ADME, organism-based; settings: in vivo; in short: as §1
Mus musculus [11] = test: In vivo inhibition of mTORC2 in NCR nude mouse xenografted with human NCI-PC3 cells assessed as reduction in phosphorylated Akt level at 25 to 100 mg/kg, po administered as single dose relative to control; values are per cent of control; settings: dose mg/kg 25-100
Mus musculus [12] = test: In vivo inhibition of mTORC1 in NCR nude mouse xenografted with human NCI-PC3 cells assessed as reduction in phosphorylated S6RP level at 25 to 100 mg/kg, po administered as single dose relative to control; values are per cent of control; settings: dose mg/kg 25-100
[13] = molecular target: Serine/threonine-protein kinase mTOR (Homo sapiens, UniProt P42345); test: Inhibition of human recombinant mTOR expressed in insect cells using 4E-BP1 substrate after 30 mins by fluorescence resonance energy transfer assay
[14] = Selectivity ratio of Ki for human recombinant mTOR (1360-2549) over Ki for PI3Kalpha

| Compound | IC50 (MCF7) | IC50 (PC-3) | Vd [1] | half-life [2] | fraction unbound [5] | fraction unbound [6] | fraction unbound [7] | also measured |
| --- | --- | --- | --- | --- | --- | --- | --- | --- |
| CCNC(=O)Nc1ccc(-c2nc(N3CCOC[C@@H]3C)c3c(n2)[C@@](C)(CCOC)OC3)cc1 | 1200 nM | 284 nM | – | – | – | – | – | – |
| CCNC(=O)Nc1ccc(-c2nc(N3CCOCC3)c3c(n2)[C@@](C)(CO)OC3)cc1 | 1700 nM | 960 nM | – | – | – | – | – | – |
| CCNC(=O)Nc1ccc(-c2nc(N3CCOC[C@@H]3C)c3c(n2)[C@](C)(CC2CC2)OC3)cc1 | 340 nM | 100 nM | – | – | – | – | – | – |
| C[C@H]1COCCN1c1nc(-c2ccc(NC(=O)NCCC#N)cc2)nc2c1COC2(C)C | 260 nM | 120 nM | – | – | – | – | – | – |
| CCNC(=O)Nc1ccc(-c2nc(N3CCOC[C@@H]3C)c3c(n2)[C@@](C)(CO)OC3)cc1 | 530 nM | 450 nM | – | – | – | – | – | – |
| CCNC(=O)Nc1ccc(-c2nc(N3CCOC[C@@H]3C)c3c(n2)[C@@](C)(CCO)OC3)cc1 | 510 nM | 118 nM | 2.4 L/kg | 20.4 min | 0.14 | 0.21 | 0.06 | AUC (Mus musculus [3]): 0.43 µM·h; F (Mus musculus [4]): 65% |
| C[C@H]1COCCN1c1nc(-c2ccc(NC(=O)NC3COC3)cc2)nc2c1COC2(C)C | 480 nM | 160 nM | – | – | – | – | – | – |
| CCNC(=O)Nc1ccc(-c2nc(N3CCOCC3)c3c(n2)[C@](C)(CO)OC3)cc1 | 280 nM | 220 nM | – | – | – | – | – | – |
| C[C@H]1COCCN1c1nc(-c2ccc(NC(=O)NC[C@@H](O)CO)cc2)nc2c1COC2(C)C | 1900 nM | 330 nM | – | – | – | – | – | – |
| CCNC(=O)Nc1ccc(-c2nc(N3CCOC[C@@H]3C)c3c(n2)[C@](C)(CCN(C)C)OC3)cc1 | 1100 nM | 220 nM | 2.6 L/kg | 34.2 min | 0.41 | 0.33 | 0.22 | clearance [8]: 76 mL/min/kg; AUC [9]: 0.14 µM·h; bioavailability [10]: 6% |
| CCNC(=O)Nc1ccc(-c2nc(N3CCOCC3)c3c(n2)C(C)(C)OC3=O)cc1 | 310 nM | 120 nM | 0.57 L/kg | 12.6 min | 0.02 | 0.05 | 0.02 | AUC (Mus musculus [3]): 1.5 µM·h; bioavailability (Mus musculus [4]): 23% |
| CCNC(=O)Nc1ccc(-c2nc(N3CCOCC3)c3c(n2)[C@@](C)(CCO)OC3)cc1 | 490 nM | 210 nM | – | – | – | – | – | – |
| CCNC(=O)Nc1ccc(-c2nc(N3CCOCC3)c3sc(C(C)(C)O)cc3n2)cc1 | – | – | – | – | – | – | – | Ki [13]: 3 nM; Ratio Ki [14]: 20 |

More lines, main results first:

| IC50 (MCF7) | IC50 (PC-3) | Vd [1] | half-life [2] | fraction unbound [5] | fraction unbound [6] | fraction unbound [7] | Compound | also measured |
| --- | --- | --- | --- | --- | --- | --- | --- | --- |
| 29 nM | 130 nM | 2.7 L/kg | 78 min | 0.34 | 0.12 | 0.15 | CCNC(=O)Nc1ccc(-c2nc(N3CCOC[C@@H]3C)c3c(n2)[C@@](C)(CC(C)(C)O)OC3)cc1 | AUC (Mus musculus [3]): 0.65 µM·h; F (Mus musculus [4]): 73% |
| 220 nM | 60 nM | – | – | – | – | – | CCNC(=O)Nc1ccc(-c2nc(N3CCOC[C@@H]3C)c3c(n2)C(C)(C)OC3=O)cc1 | – |
| 95 nM | 31 nM | – | – | – | – | – | CCNC(=O)Nc1ccc(-c2nc(N3CCOC[C@@H]3C)c3c(n2)[C@@](C)(CC2CC2)OC3)cc1 | – |
| 48 nM | 16 nM | 1.5 L/kg | 42.6 min | 0.22 | 0.24 | 0.17 | CCNC(=O)Nc1ccc(-c2nc(N3CCOCC3)c3c(n2)[C@](C)(CCO)OC3)cc1 | AUC (Mus musculus [3]): 0.96 µM·h; F (Mus musculus [4]): 56% |
| 193 nM | 74 nM | – | – | – | – | – | CCNC(=O)Nc1ccc(-c2nc(N3CCOC[C@@H]3C)c3c(n2)[C@](C)(CCC#N)OC3)cc1 | – |
| 27 nM | 28 nM | 1 L/kg | 16.2 min | 0.23 | 0.21 | 0.14 | CCNC(=O)Nc1ccc(-c2nc(N3CCOCC3)c3c(n2)[C@](C)(CC(C)(C)O)OC3)cc1 | AUC (Mus musculus [3]): 0.66 µM·h; F (Mus musculus [4]): 55% |
| 75 nM | 18 nM | 1.3 L/kg | 66 min | 0.18 | 0.22 | 0.09 | CCNC(=O)Nc1ccc(-c2nc(N3CCOC[C@@H]3C)c3c(n2)[C@](C)(CC(C)(C)O)OC3)cc1 | AUC (Mus musculus [3]): 0.63 µM·h; F (Mus musculus [4]): 53% |
| 66 nM | 46 nM | 1.5 L/kg | 25.2 min | 0.28 | 0.3 | 0.19 | C[C@H]1COCCN1c1nc(-c2ccc(NC(=O)NCCO)cc2)nc2c1COC2(C)C | clearance [8]: 53 mL/min/kg; AUC [9]: 0.81 µM·h; bioavailability [10]: 22% |
| 192 nM | 95 nM | – | – | – | – | – | CCNC(=O)Nc1ccc(-c2nc(N3CCOC[C@@H]3C)c3c(n2)[C@](C)(CO)OC3)cc1 | – |
| 120 nM | 120 nM | 1.9 L/kg | 132 min | 0.02 | 0.04 | 0.03 | C[C@H]1COCCN1c1nc(-c2ccc(Nc3cccc(=O)[nH]3)cc2)nc2c1COC2(C)C | clearance [8]: 44 mL/min/kg; AUC [9]: 0.31 µM·h; bioavailability [10]: 7% |
| 160 nM | 52 nM | – | – | – | – | – | C[C@H]1COCCN1c1nc(-c2ccc(NC(=O)Nc3cnn(C)c3)cc2)nc2c1COC2(C)C | – |
| 22 nM | 17 nM | 2 L/kg | 46.2 min | 0.27 | 0.26 | 0.11 | CCNC(=O)Nc1ccc(-c2nc(N3C[C@H]4CC[C@@H](C3)O4)c3c(n2)[C@](C)(CCO)OC3)cc1 | AUC (Mus musculus [3]): 0.78 µM·h; F (Mus musculus [4]): 50% |
| 100 nM | 41 nM | – | – | – | – | – | CCNC(=O)Nc1ccc(-c2nc(N3CCOC[C@@H]3C)c3c(n2)[C@@](C)(CCC#N)OC3)cc1 | – |
| 15 nM | 15 nM | 1.5 L/kg | 19.8 min | 0.13 | – | 0.06 | CCNC(=O)Nc1ccc(-c2nc(N3CCOC[C@@H]3C)c3c(n2)[C@](C)(CCO)OC3)cc1 | AUC (Mus musculus [3]): 0.59 µM·h; F (Mus musculus [4]): 110%; level, % of control (Mus musculus [11]): 15%; level, % of control (Mus musculus [12]): 15% |
| 160 nM | 66 nM | – | – | – | – | – | CCNC(=O)Nc1ccc(-c2nc(N3C[C@H]4CC[C@@H](C3)O4)c3c(n2)[C@@](C)(CCO)OC3)cc1 | – |
| 130 nM | 62 nM | – | – | – | – | – | CCNC(=O)Nc1ccc(-c2nc(N3CCOC[C@@H]3C)c3c(n2)[C@](C)(CCOC)OC3)cc1 | – |
| 170 nM | 140 nM | – | – | – | – | – | CCNC(=O)Nc1ccc(-c2nc(N3CCOCC3)c3c(n2)[C@@](C)(CC(C)(C)O)OC3)cc1 | – |
| 52 nM | 78 nM | 1.4 L/kg | 24 min | 0.14 | 0.08 | 0.05 | CCNC(=O)Nc1ccc(-c2nc(N3CCOC[C@@H]3C)c3c(n2)C(C)(C)OC3)cc1 | clearance [8]: 46 mL/min/kg; AUC [9]: 6.1 µM·h; bioavailability [10]: 140%; level, % of control (Mus musculus [11]): 15%; level, % of control (Mus musculus [12]): 15% |
